According to ChEMBL document CHEMBL1137559, “Rational design of 5'-thiourea-substituted alpha-thymidine analogues as thymidine monophosphate kinase inhibitors capable of inhibiting mycobacterial growth” (J Med Chem, 2007):
Values after ≈ are worked out from the molar mass of the structure shown.

Test system: Mycobacterium tuberculosis variant bovis
Experiment: Growth inhibition of Mycobacterium bovis BCG 1173P2
Assay type: functional, Mycobacterium bovis BCG str. Pasteur 1173P2
Procedure, shortened: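 Broth microdilution in 7H9 Middlebrook medium with 0.2% glycerol, 0.5% Tween 80 and OADC. Uses two-fold serial dilutions and about 10^5 bacteria/ml, incubated at 37 °C. Resazurin 0.01% was added at day 8 and incubated overnight, then read as OD 570 minus 630 nm. MIC was taken as the lowest concentration preventing the blue-to-pink change.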

SMILES	MIC99 [µg/mL]	MIC50 [µg/mL]
Cc1cn([C@@H]2C[C@H](O)[C@@H](CNC(=S)Nc3ccc(Cl)c(Cl)c3)O2)c(=O)[nH]c1=O	25 (≈ 56.1 µM)	
Cc1cn([C@@H]2CC[C@@H](CNC(=S)Nc3ccc(Cl)c(C(F)(F)F)c3)O2)c(=O)[nH]c1=O	40 (≈ 86.4 µM)	
Cc1cn([C@@H]2C[C@H](O)[C@@H](CNC(=O)Nc3ccc(Cl)c(Cl)c3)O2)c(=O)[nH]c1=O		40 (≈ 93.2 µM)
Cc1cn([C@@H]2C[C@H](O)[C@@H](CNC(=O)Nc3ccc(Cl)c(C(F)(F)F)c3)O2)c(=O)[nH]c1=O		40 (≈ 86.4 µM)
Cc1cn([C@@H]2C[C@H](O)[C@@H](CNC(=S)Nc3ccc(Cl)c(C(F)(F)F)c3)O2)c(=O)[nH]c1=O	20 (≈ 41.8 µM)	
Cc1cn([C@@H]2C[C@H](O)[C@@H](CNC(=S)NCc3ccc(Cl)c(C(F)(F)F)c3)O2)c(=O)[nH]c1=O	40 (≈ 81.2 µM)	
Cc1cn([C@@H]2C=C[C@@H](CNC(=S)Nc3ccc(Cl)c(C(F)(F)F)c3)O2)c(=O)[nH]c1=O	100 (≈ 217 µM)	
Cc1cn([C@@H]2C[C@H](O)[C@@H](CNC(=S)NCCc3ccc(Cl)c(Cl)c3)O2)c(=O)[nH]c1=O	50 (≈ 106 µM)	
Cc1cn([C@@H]2C[C@H](O)[C@@H](CNC(=S)Nc3ccc4c(c3)C(=O)OC43c4ccc(O)cc4Oc4cc(O)ccc43)O2)c(=O)[nH]c1=O	> 150	
Cc1cn([C@@H]2C[C@H](O)[C@@H](CN)O2)c(=O)[nH]c1=O	> 40	
